SENP7 inh: SENP7 protease inhibitors, primary screen, biochemical, luminescence, uHTS. recombinant SENP7, Z-RLRGG-aminoluciferin luminescence, 40 min. actives 1.5% (n = 330,000). Sentrin-specific protease 7 (Homo sapiens), Q9BQF6. inhibition, % at 5 µM;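 active = inhibition above about 50% at the single test dose, limit read from the data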;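 also: plate controls were DMSO with enzyme for no effect and no enzyme buffer wells for full effect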
SENP1 FRET inh: human SENP1 catalytic domain inhibitors, primary screen, biochemical, FRET, uHTS | Sentrin-specific protease 1 (Homo sapiens), Q9P0U3 | recombinant SENP1 catalytic domain, CyPet-SUMO1-YPet FRET cleavage | inhibition, % at 10 µM | actives 0.21% (n = 360,000) | AID 624204, 2012;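 active = inhibition at least 30% at 10 µM, raw YFP signal under a set limit, fluorescence ratio 0.5 to 1.5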;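 also: 0% = enzyme with DMSO and 100% = no enzyme wells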
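Controls: no-enzyme wells low, DMSO-plus-enzyme wells high control. Test system: human recombinant His6-tagged SENP1 catalytic domain enzyme. Reagent: SFCypet-SUMO1-SFYpet FRET protein substrate, 25 nM final. Doses: one dose per compound, 10 µM, 0.5% DMSO. Detection: FRET, CFP and YFP emission. Timing: 50 min reaction at room temperature.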
Apaf1 inhib: inhibitors of human Apaf-1 apoptosome, primary screen, biochemical, DEVD-Rh110 fluorescence, uHTS; Apoptotic protease-activating factor 1 (Homo sapiens), O14727; reconstituted apoptosome caspase-3 activity; inhibition, % at 20 µM; actives 0.71% (n = 330,000); AID 489030, 2010; active = inhibition of at least 40% at 20 µM;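 also: plate controls were DMSO wells for no effect and DEVD-CHO caspase inhibitor wells for full effect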
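Assay system – apoptosome proteins · Medium – Hepes buffer, pH 7.5 · Also added – cytochrome c with DEVD-Rh110 · Timing – 30 min compound preincubation, 50 min activation, room temperature · Detection – Rh110 fluorescence, excitation 480 nm, emission 540 nm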
SENP8 block-1: SENP8 protease inhibitors, primary screen, biochemical, luminescence; inhibition, % at 10 µM; Sentrin-specific protease 8 (Homo sapiens), Q96LD8; AID 2540, 2010; purified SENP8, Z-RLRGG-aminoluciferin cleavage; actives 1.2% (n = 330,000); in the data active = inhibition above about 50%
SENP8 block-2: human SENP8 protease inhibitors, primary screen, biochemical, fluorescence, Nedd8 protein substrate, uHTS; Sentrin-specific protease 8 (Homo sapiens), Q96LD8; recombinant SENP8; inhibition, % at 20 µM; actives 0.64% (n = 360,000); AID 602440, 2012; in the data active = inhibition mostly above about 40%, no sharp cut-off; inactive = mostly below about 27%
SENP6 block: SENP6 protease inhibitors, primary screen, biochemical, luminescence, uHTS. Sentrin-specific protease 6 (Homo sapiens), Q9GZR1. Recombinant SENP6 catalytic domain, aminoluciferin luminescence. inhibition, % at 10 µM. actives 1.8% (n = 330,000). AID 2599, 2010;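 active = inhibition above about 50% at the single tested dose, limit read from the data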;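 also: plate controls were DMSO wells with enzyme for no effect and DMSO wells lacking enzyme for full effect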
Target sequence (Q9GZR1 628-1112 limits assumed): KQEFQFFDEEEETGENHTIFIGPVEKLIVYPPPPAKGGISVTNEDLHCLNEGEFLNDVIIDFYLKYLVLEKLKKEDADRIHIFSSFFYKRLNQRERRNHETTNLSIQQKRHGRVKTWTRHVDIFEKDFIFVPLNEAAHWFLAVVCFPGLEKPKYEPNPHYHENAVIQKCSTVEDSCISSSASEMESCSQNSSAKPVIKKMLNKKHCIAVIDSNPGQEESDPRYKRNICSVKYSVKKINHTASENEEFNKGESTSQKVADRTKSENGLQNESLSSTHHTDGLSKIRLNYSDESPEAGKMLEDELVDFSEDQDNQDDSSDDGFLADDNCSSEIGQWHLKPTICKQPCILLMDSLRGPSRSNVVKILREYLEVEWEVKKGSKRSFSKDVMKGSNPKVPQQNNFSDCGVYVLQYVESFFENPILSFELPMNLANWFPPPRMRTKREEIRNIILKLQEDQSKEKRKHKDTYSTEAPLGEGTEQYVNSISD
Apaf-1 inh conf2: Apaf-1 inhibitors, single-dose retest, confirmation, biochemical, fluorescence, DEVD-Rh110, 20 µM | shares compounds with Apaf1 inhib | actives 25% (n = 1,800) | reconstituted apoptosome, caspase-3 DEVD-Rh110 fluorescence | inhibition, % at 20 µM;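 active = mean inhibition of at least 40% at 20 µM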;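 also: plate controls were DMSO wells for no effect and DEVD-CHO caspase inhibitor control wells for full effect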
Rh110 interf inh: Rh110 fluorescence interference by putative Apaf-1 inhibitors, confirmation, artefact control for Apaf-1 inhibitor project, biochemical, 20 µM | shares compounds with Apaf1 inhib | quenched caspase reaction | activation (fluorescence interference), % at 20 µM | 1,800 tested, under 10 active;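 active = signal rise of 40% or more at 20 µM, treated as a fluorescence artifact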
Apaf1 inh interf: fluorescence interference of Apaf-1 inhibitor hits, dose response, artefact control for Apaf-1 inhibitor project | shares compounds with Apaf1 inhib | fluorescence interference counterscreen, Apaf-1 assay format | IC50, µM | 460 tested, under 10 active; call rule not given here
* hit, by the source's call. Only some compounds are listed: those with a hit (about 2.9% of all), similar ones and a draw of the others.

Screening COC(=O)C1=C(C)N(Cc2ccccc2)C(=NCc2ccc(OC)cc2)N[C@H]1c1cccc(F)c1 returned SENP7 inh 7, SENP1 FRET inh -1, Apaf1 inhib 56*, SENP8 block-1 3, SENP8 block-2 22, SENP6 block -4, Apaf-1 inh conf2 11 and Rh110 interf inh 9.
CC(C)C[C@@H]1CN=C(N)N1C[C@@H]1CCCN1C[C@H](C)N1C[C@@H](Cc2ccccc2)N(CCc2ccc(Cl)c(Cl)c2)C1=N was read as SENP7 inh -7, SENP1 FRET inh 1, Apaf1 inhib 63*, SENP8 block-1 -7, SENP8 block-2 19, SENP6 block -3, Apaf-1 inh conf2 7 and Rh110 interf inh 3.
Screening Cc1ccc(-c2nc3ncccn3c2Nc2ccc3c(c2)OCCO3)cc1 returned SENP7 inh -1, SENP1 FRET inh 18, Apaf1 inhib 16, SENP8 block-1 -1, SENP8 block-2 -3 and SENP6 block 4.
For COCCNC(=O)CN1C(=O)NC2(CCOc3ccccc32)C1=O (stereo unspecified) the results were SENP7 inh 8, SENP1 FRET inh -10, Apaf1 inhib 46*, SENP8 block-1 3, SENP8 block-2 11, SENP6 block -28, Apaf-1 inh conf2 25 and Rh110 interf inh 1.
Clc1cccc(/C=N/Nc2ncnc3ccccc23)c1 was read as SENP7 inh 47, SENP1 FRET inh 1, Apaf1 inhib 28, SENP8 block-1 20, SENP8 block-2 29 and SENP6 block 48.
`CN(C)CCC(=O)N1c2ccccc2Sc2ccc(C(F)(F)F)cc21` gave SENP7 inh -4, SENP1 FRET inh 3, Apaf1 inhib 2, SENP8 block-1 1, SENP8 block-2 12 and SENP6 block 16.
Screening COc1cc2ccnc(C=O)c2cc1OC returned SENP1 FRET inh -14 and SENP8 block-2 -120.
Screening CCN(CC)S(=O)(=O)c1cccc(C(=O)Nc2ccc(S(=O)(=O)NC3=NCCCCC3)cc2)c1 returned SENP7 inh -2, SENP1 FRET inh -2, Apaf1 inhib 10, SENP8 block-1 2, SENP8 block-2 -23 and SENP6 block -1.
COC(=O)CCC(=O)OC1(C)C(=O)C2=CN(CCCOC(C)C)C(c3ccc(OC)cc3)=CC2=C(Br)C1=O (stereo unspecified) was read as SENP7 inh 8, SENP1 FRET inh -62, Apaf1 inhib 79*, SENP8 block-1 10, SENP8 block-2 -3, SENP6 block 43, Apaf-1 inh conf2 71*, Rh110 interf inh 5 and Apaf1 inh interf >100.
COCCN(Cc1ccccc1)C(=O)c1cccc(S(=O)(=O)N2CCN(c3ccccc3)CC2)c1 was read as SENP7 inh 10, SENP1 FRET inh 2, Apaf1 inhib 43*, SENP8 block-1 -2, SENP8 block-2 1, SENP6 block -2, Apaf-1 inh conf2 42*, Rh110 interf inh 6 and Apaf1 inh interf >100.
Screening COc1cc(=O)n(C)c2ccccc12 returned SENP7 inh 0, SENP1 FRET inh 3, Apaf1 inhib -7, SENP8 block-1 -11, SENP8 block-2 1 and SENP6 block -19.
Screening O=C(NN1C(=O)C2C3c4ccccc4C(c4ccccc43)C2C1=O)c1ccccc1 (stereo unspecified) returned SENP7 inh 1, SENP1 FRET inh 3, Apaf1 inhib 6, SENP8 block-1 -2, SENP8 block-2 9 and SENP6 block -7.
`COCCCOc1cc(NCc2ccccc2)c2ncn(C(C)C)c2c1` gave SENP7 inh 4, SENP1 FRET inh -2, Apaf1 inhib 41*, SENP8 block-1 -8, SENP8 block-2 22, SENP6 block -9, Apaf-1 inh conf2 27 and Rh110 interf inh 7.
For Nc1cccc(C#Cc2ccc3c(c2)C(=O)/C(=C/c2ccsc2)O3)c1 the results were SENP7 inh 2, SENP1 FRET inh -8, Apaf1 inhib -4, SENP8 block-1 4, SENP8 block-2 -78 and SENP6 block -2.
`Cc1ccc(C)c(NC(=O)CN(C)C(=O)c2cccc(S(=O)(=O)N3CCN(Cc4ccccc4)CC3)c2)c1` gave SENP7 inh 17, SENP1 FRET inh 1, Apaf1 inhib 41*, SENP8 block-1 -8, SENP8 block-2 2, SENP6 block -9, Apaf-1 inh conf2 37 and Rh110 interf inh 0.
Screening CN1CCN(c2ccc(NC(=O)COc3ccccc3)cc2Cl)CC1 returned SENP7 inh -2, SENP1 FRET inh -5, Apaf1 inhib 49*, SENP8 block-1 2, SENP8 block-2 5, SENP6 block 0, Apaf-1 inh conf2 15 and Rh110 interf inh 6.
For CCCCNC(=O)C(C)N(CCN(C)C)C(=O)CCCN1C(=O)NC(c2ccc([N+](=O)[O-])cc2)C(C(=O)OCc2ccccc2)=C1C (stereo unspecified) the results were SENP7 inh 3, SENP1 FRET inh 1, Apaf1 inhib 45*, SENP8 block-2 18, Apaf-1 inh conf2 14 and Rh110 interf inh 8.
`C(=C\c1ccccc1)/CN1CCN(C(c2cccc3ccccc23)c2nnnn2C2CCCC2)CC1` (stereo unspecified) gave SENP1 FRET inh 3 and SENP8 block-2 22.
`Cc1cc(NC(=O)CSCC(=O)Nc2ccc(C)c(C)c2)no1` gave SENP7 inh -12, SENP1 FRET inh -1, Apaf1 inhib 54*, SENP8 block-1 -20, SENP8 block-2 10, SENP6 block -16, Apaf-1 inh conf2 4 and Rh110 interf inh -4.
O=C(c1ccc(-c2cccc(C(F)(F)F)c2)o1)N1CCCC(C(F)(F)F)C1 (stereo unspecified) was read as SENP7 inh 4, SENP1 FRET inh 1, Apaf1 inhib 43*, SENP8 block-1 0, SENP8 block-2 4, SENP6 block -12, Apaf-1 inh conf2 39 and Rh110 interf inh 16.
